Measurements: ChEMBL document CHEMBL1154183, “Structure-based optimization of potent and selective inhibitors of the tyrosine kinase erythropoietin producing human hepatocellular carcinoma receptor B4 (EphB4)” (J Med Chem, 2009)

Assays:
[1] = target: Tyrosine-protein kinase ABL1 (Homo sapiens) (UniProt P00519); test: Binding affinity to phosphorylated ABL1 assessed as percentage of kinase remaining bound to the bead at 1 uM by T7 phage display based binding assay
Method in brief: (§1)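 Competition binding assay run by a contract lab. Each kinase was expressed as a fusion to T7 phage, full-length for small kinases and catalytic domain for large ones. Phage were mixed with an immobilized known kinase inhibitor on streptavidin magnetic beads and with test compound at a single 1 μM. Kinase/phage still bound to the beads was quantified by qPCR and expressed as % of DMSO control.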

[2] = target: Serine/threonine-protein kinase pim-1 (Homo sapiens) (UniProt P11309); test: Inhibition of PIM1 assessed as remaining enzyme activity at 1 uM relative to DMSO
Method in brief: (§2)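 Radiometric kinase assay run robotically at room temperature for 30 min. Contained 10 mM magnesium acetate and [γ-33P]ATP (800 cpm/pmol) at 5, 20 or 50 μM, chosen per kinase to be at or below its ATP Km. Reactions were started with MgATP, stopped with orthophosphoric acid and spotted onto P81 filters. Result is mean % activity of duplicates at one inhibitor concentration versus DMSO control.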

[3] = target: Homeodomain-interacting protein kinase 2 (Homo sapiens) (UniProt Q9H2X6); test: Inhibition of HIPK2 assessed as remaining enzyme activity at 1 uM relative to DMSO
Method in brief: (§3)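 Dundee kinase panel, radiometric: [γ-33P]ATP (800 cpm/pmol) at 5, 20 or 50 μM, at or below each kinase's ATP Km; 10 mM magnesium acetate; robotic, room temperature, 30 min. Reactions started with MgATP, stopped with orthophosphoric acid, spotted onto P81 filters. Inhibitor tested at a single concentration; mean % activity of duplicates relative to DMSO control.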

[4] = target: Serine/threonine-protein kinase BRSK2 (Homo sapiens) (UniProt Q8IWQ3); test: Inhibition of BRSK2 assessed as remaining enzyme activity at 1 uM relative to DMSO
Method in brief: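 Panel assay run robotically at room temperature for 30 min with 10 mM magnesium acetate and [γ-33P]ATP (800 cpm/pmol) at 5, 20 or 50 μM, chosen per kinase to be at or below its ATP Km. Reactions were started with MgATP, stopped with orthophosphoric acid and spotted on P81 filters. Activity is the mean of duplicates at a single inhibitor concentration, as % of DMSO control.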

[5] = target: Dual specificity tyrosine-phosphorylation-regulated kinase 3 (Homo sapiens) (UniProt O43781); test: Inhibition of DYRK3 assessed as remaining enzyme activity at 1 uM relative to DMSO
Method in brief: (§4)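 Radiometric kinase assay run robotically at room temperature for 30 min, linear in time and enzyme. Conditions: 10 mM magnesium acetate, [γ-33P]ATP (800 cpm/pmol) at 5, 20 or 50 μM per kinase, at or below its ATP Km. Started with MgATP and stopped with orthophosphoric acid, then spotted on P81 filters. Reported as mean % activity of duplicates versus DMSO controls.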

[6] = target: Tyrosine-protein kinase BTK (Homo sapiens) (UniProt Q06187); test: Inhibition of BTK assessed as remaining enzyme activity at 1 uM relative to DMSO; method in brief: as §3
[7] = target: Bone morphogenetic protein receptor type-1B (Homo sapiens) (UniProt O00238); test: Binding affinity to BMPR1B assessed as percentage of kinase remaining bound to the bead at 1 uM by T7 phage display based binding assay; method in brief: as §1
[8] = target: Serine/threonine-protein kinase Nek2 (Homo sapiens) (UniProt P51955); test: Inhibition of NEK2alpha assessed as remaining enzyme activity at 1 uM relative to DMSO; method in brief: as §2
[9] = target: Serine/threonine-protein kinase TBK1 (Homo sapiens) (UniProt Q9UHD2); test: Inhibition of TBK1 assessed as remaining enzyme activity at 1 uM relative to DMSO
[10] = target: Vascular endothelial growth factor receptor 2 (Homo sapiens) (UniProt P35968); test: Binding affinity to VEGFR2 assessed as percentage of kinase remaining bound to the bead at 1 uM by T7 phage display based binding assay
Method in brief: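 Kinases expressed as T7 phage fusions (full-length for small kinases, catalytic domain for large). Phage mixed with an immobilized known kinase inhibitor on streptavidin magnetic beads plus test compound at a single 1 μM concentration. Ligand displacement from the ATP site was read by quantitative PCR as % kinase/phage still bead-bound versus DMSO control. Human kinases.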

[11] = target: Serine/threonine-protein kinase 32B (Homo sapiens) (UniProt Q9NY57); test: Binding affinity to YANK2 assessed as percentage of kinase remaining bound to the bead at 1 uM by T7 phage display based binding assay; method in brief: as §1
[12] = target: Ribosomal protein S6 kinase alpha-1 (Homo sapiens) (UniProt Q15418); test: Inhibition of RSK1 assessed as remaining enzyme activity at 1 uM relative to DMSO
[13] = target: Ephrin type-B receptor 3 (Homo sapiens) (UniProt P54753); test: Inhibition of EPHB3 assessed as remaining enzyme activity at 1 uM relative to DMSO; method in brief: as §4
[14] = target: Ribosomal protein S6 kinase alpha-6 (Homo sapiens) (UniProt Q9UK32); test: Binding affinity to RSK4 kinase domain 2 C-terminal assessed as percentage of kinase remaining bound to the bead at 1 uM by T7 phage display based binding assay; method in brief: as §1
[15] = target: Dual specificity protein kinase TTK (Homo sapiens) (UniProt P33981); test: Inhibition of TTK assessed as remaining enzyme activity at 1 uM relative to DMSO
[16] = target: Tyrosine-protein kinase HCK (Homo sapiens) (UniProt P08631); test: Binding affinity to HCK assessed as percentage of kinase remaining bound to the bead at 1 uM by T7 phage display based binding assay; method in brief: as §1
[17] = target: Serine/threonine-protein kinase Nek6 (Homo sapiens) (UniProt Q9HC98); test: Inhibition of NEK6 assessed as remaining enzyme activity at 1 uM relative to DMSO; method in brief: as §2
[18] = target: Misshapen-like kinase 1 (Homo sapiens) (UniProt Q8N4C8); test: Inhibition of MINK1 assessed as remaining enzyme activity at 1 uM relative to DMSO; method in brief: as §2
[19] = target: Ribosomal protein S6 kinase alpha-3 (Homo sapiens) (UniProt P51812); test: Inhibition of RSK2 assessed as remaining enzyme activity at 1 uM relative to DMSO
[20] = target: RAC-alpha serine/threonine-protein kinase (Homo sapiens) (UniProt P31749); test: Inhibition of PKBalpha assessed as remaining enzyme activity at 1 uM relative to DMSO; method in brief: as §2
[21] = target: Proto-oncogene tyrosine-protein kinase Src (Homo sapiens) (UniProt P12931); test: Inhibition of Src assessed as remaining enzyme activity at 3 uM relative to DMSO
[22] = target: SRSF protein kinase 1 (Homo sapiens) (UniProt Q96SB4); test: Inhibition of SRPK1 assessed as remaining enzyme activity at 3 uM relative to DMSO
[23] = target: Protein kinase C zeta type (Homo sapiens) (UniProt Q05513); test: Inhibition of PKCzeta assessed as remaining enzyme activity at 3 uM relative to DMSO
[24] = target: Mitogen-activated protein kinase 11 (Homo sapiens) (UniProt Q15759); test: Inhibition of p38beta assessed as remaining enzyme activity at 3 uM relative to DMSO
[25] = target: Tyrosine-protein kinase CSK (Homo sapiens) (UniProt P41240); test: Inhibition of CSK assessed as remaining enzyme activity at 3 uM relative to DMSO; method in brief: as §3
Sequence of Tyrosine-protein kinase CSK (Homo sapiens) (P41240 2-450 limits assumed): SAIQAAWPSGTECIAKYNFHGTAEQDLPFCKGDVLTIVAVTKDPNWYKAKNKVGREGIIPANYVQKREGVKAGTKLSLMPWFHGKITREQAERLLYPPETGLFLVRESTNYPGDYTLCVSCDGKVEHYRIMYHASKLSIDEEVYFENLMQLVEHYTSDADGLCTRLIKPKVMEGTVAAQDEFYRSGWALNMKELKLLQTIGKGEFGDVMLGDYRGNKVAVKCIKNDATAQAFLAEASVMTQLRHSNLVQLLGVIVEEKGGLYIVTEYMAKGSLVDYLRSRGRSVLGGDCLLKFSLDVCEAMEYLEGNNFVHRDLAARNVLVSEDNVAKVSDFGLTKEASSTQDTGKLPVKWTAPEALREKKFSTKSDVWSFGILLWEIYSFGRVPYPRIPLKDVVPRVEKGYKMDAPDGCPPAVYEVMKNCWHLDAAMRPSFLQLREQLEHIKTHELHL

Sequence of Serine/threonine-protein kinase BRSK2 (Homo sapiens) (Q8IWQ3 whole entry): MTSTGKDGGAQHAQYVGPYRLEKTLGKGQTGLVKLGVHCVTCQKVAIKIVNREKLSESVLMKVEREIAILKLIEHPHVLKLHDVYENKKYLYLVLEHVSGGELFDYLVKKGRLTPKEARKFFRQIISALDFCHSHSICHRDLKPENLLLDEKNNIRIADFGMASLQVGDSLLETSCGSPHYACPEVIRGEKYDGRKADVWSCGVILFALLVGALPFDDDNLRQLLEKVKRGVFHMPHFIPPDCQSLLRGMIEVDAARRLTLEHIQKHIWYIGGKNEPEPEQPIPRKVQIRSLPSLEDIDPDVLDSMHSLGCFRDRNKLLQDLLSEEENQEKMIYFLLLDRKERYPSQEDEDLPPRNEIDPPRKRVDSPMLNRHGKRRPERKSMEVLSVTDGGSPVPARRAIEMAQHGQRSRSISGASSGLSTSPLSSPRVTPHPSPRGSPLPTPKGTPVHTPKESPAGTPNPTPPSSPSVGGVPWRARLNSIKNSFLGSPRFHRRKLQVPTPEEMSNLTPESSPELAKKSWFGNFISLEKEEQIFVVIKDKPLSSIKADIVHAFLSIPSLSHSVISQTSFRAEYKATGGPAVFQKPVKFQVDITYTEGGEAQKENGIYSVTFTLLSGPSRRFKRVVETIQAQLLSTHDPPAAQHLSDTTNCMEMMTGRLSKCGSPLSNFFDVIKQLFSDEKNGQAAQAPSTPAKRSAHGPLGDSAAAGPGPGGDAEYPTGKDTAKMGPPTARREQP
Sequence of Ribosomal protein S6 kinase alpha-1 (Homo sapiens) (Q15418 whole entry): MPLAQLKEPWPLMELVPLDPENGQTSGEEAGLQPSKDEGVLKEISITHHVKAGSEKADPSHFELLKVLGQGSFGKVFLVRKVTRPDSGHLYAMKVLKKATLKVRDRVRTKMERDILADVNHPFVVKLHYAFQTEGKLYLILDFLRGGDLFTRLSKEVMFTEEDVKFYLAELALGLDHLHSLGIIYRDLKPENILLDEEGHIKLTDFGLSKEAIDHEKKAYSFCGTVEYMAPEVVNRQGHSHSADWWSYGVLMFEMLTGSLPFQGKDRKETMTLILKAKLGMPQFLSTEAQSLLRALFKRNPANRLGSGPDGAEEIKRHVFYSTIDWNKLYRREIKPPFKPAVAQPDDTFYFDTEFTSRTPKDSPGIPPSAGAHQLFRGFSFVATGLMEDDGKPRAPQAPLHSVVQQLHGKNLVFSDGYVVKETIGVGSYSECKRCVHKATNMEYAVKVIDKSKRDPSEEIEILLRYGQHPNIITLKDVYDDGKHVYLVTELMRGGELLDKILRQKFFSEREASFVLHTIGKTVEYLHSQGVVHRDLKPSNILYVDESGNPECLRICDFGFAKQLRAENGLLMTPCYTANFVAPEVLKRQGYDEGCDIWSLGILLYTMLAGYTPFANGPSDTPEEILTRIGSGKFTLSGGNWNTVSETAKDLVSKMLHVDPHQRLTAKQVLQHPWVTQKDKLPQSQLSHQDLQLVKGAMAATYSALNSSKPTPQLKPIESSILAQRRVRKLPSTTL
Sequence of Bone morphogenetic protein receptor type-1B (Homo sapiens) (O00238 whole entry): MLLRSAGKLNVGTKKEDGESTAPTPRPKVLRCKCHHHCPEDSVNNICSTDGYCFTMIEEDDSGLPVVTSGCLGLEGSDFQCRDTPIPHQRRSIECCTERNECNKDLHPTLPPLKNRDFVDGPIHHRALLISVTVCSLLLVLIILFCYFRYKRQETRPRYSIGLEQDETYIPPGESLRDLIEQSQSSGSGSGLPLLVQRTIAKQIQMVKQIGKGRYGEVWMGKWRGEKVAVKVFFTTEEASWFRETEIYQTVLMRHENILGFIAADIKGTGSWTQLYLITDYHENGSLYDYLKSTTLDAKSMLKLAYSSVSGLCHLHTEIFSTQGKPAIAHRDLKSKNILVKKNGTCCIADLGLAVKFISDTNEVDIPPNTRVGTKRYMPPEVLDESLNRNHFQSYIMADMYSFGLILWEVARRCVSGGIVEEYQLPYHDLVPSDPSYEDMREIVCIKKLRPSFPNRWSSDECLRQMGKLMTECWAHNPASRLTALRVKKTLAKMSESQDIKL
Sequence of Serine/threonine-protein kinase Nek2 (Homo sapiens) (P51955 whole entry): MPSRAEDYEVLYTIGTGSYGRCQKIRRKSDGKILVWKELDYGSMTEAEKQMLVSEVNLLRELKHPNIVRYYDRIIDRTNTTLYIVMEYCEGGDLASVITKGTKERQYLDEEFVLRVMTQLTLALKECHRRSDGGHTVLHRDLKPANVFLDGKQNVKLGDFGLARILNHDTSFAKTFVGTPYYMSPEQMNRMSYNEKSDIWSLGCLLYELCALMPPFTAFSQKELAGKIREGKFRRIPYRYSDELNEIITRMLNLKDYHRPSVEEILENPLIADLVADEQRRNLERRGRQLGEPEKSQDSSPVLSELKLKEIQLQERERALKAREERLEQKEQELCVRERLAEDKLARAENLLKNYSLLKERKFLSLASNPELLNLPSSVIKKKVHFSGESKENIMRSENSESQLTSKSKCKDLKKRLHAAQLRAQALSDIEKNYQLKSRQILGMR
Sequence of Homeodomain-interacting protein kinase 2 (Homo sapiens) (Q9H2X6 whole entry, looked up): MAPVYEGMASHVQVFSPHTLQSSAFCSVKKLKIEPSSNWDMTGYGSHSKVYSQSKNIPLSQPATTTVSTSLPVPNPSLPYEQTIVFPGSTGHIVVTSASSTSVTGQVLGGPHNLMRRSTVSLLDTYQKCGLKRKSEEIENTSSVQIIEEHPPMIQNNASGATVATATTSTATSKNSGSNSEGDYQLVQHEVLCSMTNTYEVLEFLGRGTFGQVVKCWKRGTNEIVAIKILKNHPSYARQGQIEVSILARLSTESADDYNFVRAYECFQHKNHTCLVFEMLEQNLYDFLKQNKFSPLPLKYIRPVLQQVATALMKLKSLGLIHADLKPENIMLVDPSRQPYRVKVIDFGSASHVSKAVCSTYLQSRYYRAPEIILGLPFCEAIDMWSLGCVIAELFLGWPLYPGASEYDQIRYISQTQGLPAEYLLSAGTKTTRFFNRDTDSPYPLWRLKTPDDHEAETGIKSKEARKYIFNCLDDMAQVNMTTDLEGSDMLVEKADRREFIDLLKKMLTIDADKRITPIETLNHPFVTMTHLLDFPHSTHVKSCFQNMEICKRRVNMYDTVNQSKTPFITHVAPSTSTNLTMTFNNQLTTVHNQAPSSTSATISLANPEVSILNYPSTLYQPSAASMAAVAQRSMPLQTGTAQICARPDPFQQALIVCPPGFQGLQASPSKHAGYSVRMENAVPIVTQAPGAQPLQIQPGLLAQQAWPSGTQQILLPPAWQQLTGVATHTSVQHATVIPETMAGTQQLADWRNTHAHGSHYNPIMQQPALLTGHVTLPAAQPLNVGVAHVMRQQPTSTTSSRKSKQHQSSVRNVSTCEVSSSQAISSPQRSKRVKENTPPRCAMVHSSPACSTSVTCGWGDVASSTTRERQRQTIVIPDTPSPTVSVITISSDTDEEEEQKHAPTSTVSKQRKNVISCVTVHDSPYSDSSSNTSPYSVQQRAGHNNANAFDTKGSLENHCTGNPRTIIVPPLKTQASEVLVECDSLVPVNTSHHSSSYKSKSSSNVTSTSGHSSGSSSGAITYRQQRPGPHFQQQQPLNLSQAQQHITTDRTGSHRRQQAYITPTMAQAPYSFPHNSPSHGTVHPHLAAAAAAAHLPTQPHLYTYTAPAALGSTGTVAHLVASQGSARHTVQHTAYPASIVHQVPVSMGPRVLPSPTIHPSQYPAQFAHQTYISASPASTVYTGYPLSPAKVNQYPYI
Sequence of Proto-oncogene tyrosine-protein kinase Src (Homo sapiens) (P12931 2-536 limits assumed): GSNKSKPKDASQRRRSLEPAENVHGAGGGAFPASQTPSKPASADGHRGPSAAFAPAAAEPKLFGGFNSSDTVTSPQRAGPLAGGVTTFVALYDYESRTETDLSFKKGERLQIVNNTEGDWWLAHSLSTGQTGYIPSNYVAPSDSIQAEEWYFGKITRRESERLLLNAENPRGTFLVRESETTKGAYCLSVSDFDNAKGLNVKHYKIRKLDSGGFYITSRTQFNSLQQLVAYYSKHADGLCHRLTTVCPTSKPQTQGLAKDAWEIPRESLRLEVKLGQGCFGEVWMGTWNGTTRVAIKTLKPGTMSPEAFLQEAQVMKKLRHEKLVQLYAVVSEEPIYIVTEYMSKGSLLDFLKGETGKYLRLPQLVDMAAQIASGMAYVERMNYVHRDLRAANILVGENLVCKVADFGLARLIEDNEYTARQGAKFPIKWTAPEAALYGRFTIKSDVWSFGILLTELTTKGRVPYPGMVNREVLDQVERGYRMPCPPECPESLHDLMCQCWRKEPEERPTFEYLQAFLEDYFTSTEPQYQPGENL
Sequence of Serine/threonine-protein kinase pim-1 (Homo sapiens) (P11309 whole entry, looked up): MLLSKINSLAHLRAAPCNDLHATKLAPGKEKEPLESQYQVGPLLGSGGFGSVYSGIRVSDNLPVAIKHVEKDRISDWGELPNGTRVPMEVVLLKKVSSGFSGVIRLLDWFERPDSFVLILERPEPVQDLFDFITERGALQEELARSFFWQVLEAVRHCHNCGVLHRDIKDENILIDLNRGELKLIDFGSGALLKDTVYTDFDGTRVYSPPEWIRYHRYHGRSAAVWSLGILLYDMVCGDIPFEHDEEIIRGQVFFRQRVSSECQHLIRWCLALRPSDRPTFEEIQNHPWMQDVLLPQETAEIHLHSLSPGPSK

`COc1ccccc1-n1c(-c2cc(O)ccc2C)cn2c3c(=O)[nH]c(=O)n(C)c3nc12` was tested, and the Activity [1] was 0.15%, the Activity [2] was 88% and the Activity [3] was 98%. For the same compound, the Activity [4] was 82%, the Activity [5] was 96% and the Activity [6] was 33%. It also gave an Activity [7] of 0.9%, an Activity [8] of 123% and an Activity [9] of 89%. The Activity [10] was 96%, the Activity [11] was 89% and the Activity [12] was 88%. The Activity [13] was 3%, the Activity [14] was 5.8% and the Activity [15] was 98%. For the same compound, the Activity [16] was 0.6%, the Activity [17] was 89% and the Activity [18] was 102%. For the same compound, the Activity [19] was 104% and the Activity [20] was 98%.

In the case of `COc1ccccc1-n1c(-c2ccccc2C)cn2c3c(=O)[nH]c(=O)n(C)c3nc12`, the Activity [21] is reported as 12%, the Activity [22] is reported as 78% and the Activity [23] is reported as 98%. The Activity [24] was 93% and the Activity [25] was 72%.
